Screening results deposited in PubChem by SRMLSC.
The full list was thinned out, with hits kept by preference.
H69AR growth 86K = growth inhibitors of human H69AR lung tumor cells; viability, % at 10 µM; 6% of 85,000 active; H69AR lung tumor viability, ATP luminescence, 72 h; active compounds read low;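 active means viability at or below 40%; inactive means viability above 40%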;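 further: multidrug resistant small cell line overexpressing MRP-1 efflux transporter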
PTEN del growth = growth suppressors of cells with PTEN tumor suppressor deletion. HCT116 PTEN-null viability, CellTiter-Glo, 60 h; active compounds read low. viability, % at 10 µM. 1.2% of 140,000 active. AID 827;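 active means viability at or below a set limit, 4 SD under the median of all tested compounds, cut at about 3.7% in these data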;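 further: PTEN knockout HCT116 line with beta catenin targeted HCT116 as companion control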
HUVEC prolif 384 = blocks proliferation of human endothelial cells; HUVEC proliferation, CellTiter-Glo luminescence, 72 h; active compounds read low; viability, % at 10 µM (by protocol); 1.1% of 86,000 active;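 active means viability at or below 30%; inactive means viability above 30%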
Fibroblast inh = blocks proliferation of human lung fibroblasts; LL 47 human lung fibroblast viability, ATP luminescence; active compounds read low; viability, % at 10 µM; 1.1% of 85,000 active;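 active means viability at or below 50% in the single dose screen; inactive means viability above 50%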;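 further: compound exposure lasted 72 h before the ATP readout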
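Material: human lung fibroblast line LL 47, low passage; Evaluation: viability percentage against median untreated-cell control; Buffer or medium: 15% FBS in IMEM; Incubation: 72 h compound exposure at 37 °C after overnight plating; Dosing: 0.1% DMSO in all compound wells; Measured by: CellTiter-Glo luminescence.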
bCat KO growth = beta-catenin-lacking colon tumor cell growth suppression; HCT116 beta-catenin knockout viability, CellTiter-Glo, 60 h; active compounds read low; viability, % at 10 µM; 1.5% of 140,000 active; AID 818;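 active means viability at or under a set limit, the compound median less 4 SD, cut at about 6% in these data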
Large screens that a line does not name were inactive.

Cc1ccc(Cl)cc1NC(=O)CSC(N)=O	H69AR growth 86K 7.6
CCN1CCN(C(=O)C2CCN(Cc3nc(-c4ccc(Cl)cc4)oc3C)CC2)CC1	none (no result: PTEN del growth, bCat KO growth)
O=c1c(Cl)c(NCc2ccccc2)cnn1C12CC3CC(CC(C3)C1)C2	none (no result: H69AR growth 86K, HUVEC prolif 384, Fibroblast inh)
CCOCCCNC(=O)c1cc2sc(Cl)cc2n1CC	H69AR growth 86K 36
CCOC(=O)N1CCN(c2c(F)cc3[nH]c(=S)[nH]c3c2Br)CC1	H69AR growth 86K 8.9
CC/C(O)=C(/C#N)c1nnc2n1CCCCC2	none
Oc1ccc(Nc2nc(NCC3CCCO3)c3ccccc3n2)cc1 (centres undefined)	H69AR growth 86K 37
Cc1cc(NC(=O)c2ccccc2F)n(-c2nc3ccccc3[nH]2)n1	none
CCOc1ccc2nc(NC(=O)CSC3=NCCS3)sc2c1	H69AR growth 86K 1.1
O=C(Nc1ccc2nc3n(c(=O)c2c1)CCCC3)c1cc([N+](=O)[O-])ccc1F	bCat KO growth 2.5 (no result: H69AR growth 86K, HUVEC prolif 384, Fibroblast inh)
Cn1nc(CC(=O)N2CCN(c3ccccc3)CC2)c2ccccc2c1=O	none
O=C(c1ccc(Cn2c(=O)[nH]c3ccccc3c2=O)cc1)N1CCN(c2ccc(Cl)cc2)CC1	H69AR growth 86K 36
CCCOc1ccccc1-n1sc2c(c1=S)-c1cc(OC)cc3c1N(C(=O)C3=O)C2(C)C	H69AR growth 86K 1.5, PTEN del growth 3.0
Cc1oc(-c2ccccc2)cc1C(=O)Nc1cccc2ccccc12	H69AR growth 86K 34
COCCNC(=O)/C=C/c1c(Cl)cccc1Cl	none (no result: H69AR growth 86K, HUVEC prolif 384, Fibroblast inh)
Cc1nn(-c2ccccc2)c(Cl)c1CN(C(=O)CCl)c1ccc(Cl)cc1	PTEN del growth 0.8, bCat KO growth 0.8 (no result: H69AR growth 86K, HUVEC prolif 384, Fibroblast inh)
C/C(CC(=O)NC1CCCC1)=N\NC(=O)c1ccc([N+](=O)[O-])c(Cl)c1	none (no result: H69AR growth 86K, HUVEC prolif 384, Fibroblast inh)
Cc1cc(C)cc(OCC(=O)NNC(=O)CN2C(=O)c3ccccc3C2=O)c1	none (no result: H69AR growth 86K, HUVEC prolif 384, Fibroblast inh)
Cn1c2ccccc2n2c(=O)c(=O)n(CC(=O)c3ccc(Cl)cc3)nc12	none (no result: H69AR growth 86K, HUVEC prolif 384, Fibroblast inh)
O=[N+]([O-])c1cc(C(F)(F)F)ccc1Sc1nccn1Cc1ccccc1	none (no result: H69AR growth 86K, HUVEC prolif 384, Fibroblast inh)
O=C(O)c1ccc(COc2ccc3c4c(c(=O)oc3c2)CCC4)o1	none
Cc1cc(N2CCCCC2)nc2ccc(NC(=O)c3ccc(Br)o3)cc12	none
COc1ccc2[nH]c(=O)c(CN(Cc3ccco3)C(c3nnnn3Cc3ccccc3)C(C)C)cc2c1 (centres undefined)	PTEN del growth 3.1
O=C(NCC(=O)N(c1cccnc1)C(C(=O)NC1CCCCC1)c1cccnc1)c1ccco1 (centres undefined)	none
Cc1cc(C)nc(NS(=O)(=O)c2ccc(NC(=O)c3ccc4c(c3)OCO4)cc2)n1	none
COC(=O)c1c(NC(=O)c2ccco2)sc(C(=O)Nc2ccc(F)cc2)c1C	H69AR growth 86K 3.6
COc1ccc(/C=C/c2nnc(NC(=O)CSc3ccc(Cl)cc3)s2)cc1	none (no result: H69AR growth 86K, HUVEC prolif 384, Fibroblast inh)
CC(=O)Nc1ccccc1NC(=O)CN(C)S(=O)(=O)c1ccc(C)cc1	none
COc1ccc2c(c1)c(CCN1C(=O)c3ccccc3C1=O)cn2C(=O)c1ccco1	HUVEC prolif 384 26
C=CCOn1c(C)c(C(C)=O)c2c3no[n+]([O-])c3ccc21	H69AR growth 86K 29.3
O=C(CCCCn1c(=O)c2ccccc2n(CC(=O)Nc2cccc(F)c2)c1=O)NCc1ccco1	none
Cc1ccc2oc3c(c(=O)c2c1)C(c1cccc(Br)c1)N(Cc1ccco1)C3=O (centres undefined)	H69AR growth 86K 3.1, Fibroblast inh 11
CCOC(=O)N1CCN(S(=O)(=O)c2ccc(C(=O)Nc3nc4ccc(F)cc4s3)cc2)CC1	H69AR growth 86K 23, Fibroblast inh 29
Nc1cc(=O)[nH]c(SCc2nc3ccccc3n2Cc2ccccc2)n1	none
CC(C)OCCCn1c(SCC(=O)N2CCc3ccccc32)nc2ccccc2c1=O	none (no result: H69AR growth 86K, HUVEC prolif 384, Fibroblast inh)
CCn1cc(C(=O)NC(=S)Nc2sc3c(c2C(=O)OC)CCCCCC3)cn1	PTEN del growth 2.1 (no result: H69AR growth 86K, HUVEC prolif 384, Fibroblast inh)
NS(=O)(=O)c1cccc(NC(=S)NC(=O)C23CC4CC(CC(C4)C2)C3)c1	none (no result: H69AR growth 86K, HUVEC prolif 384, Fibroblast inh)
CN(C)CCOc1ncnc2c1oc1ccccc12	none
Cc1ccc(OC(=S)Nc2ccc(O)cc2)cc1	H69AR growth 86K 15
O=[N+]([O-])c1ccc(C2Oc3ccccc3C3CC(c4ccccc4)=NN32)s1 (centres undefined)	PTEN del growth 2.1, bCat KO growth 3.3 (no result: H69AR growth 86K, HUVEC prolif 384, Fibroblast inh)
COc1cc(NC(=O)c2cccs2)c(C(=O)OCC(=O)NC(=O)NCc2ccccc2)cc1OC	H69AR growth 86K 27
C=CC(=O)N1c2ccccc2Sc2ccc(NC(=O)OCC)cc21	H69AR growth 86K 26
Cc1ccc(C2C=C(c3ccc4c(c3)OCO4)Nc3ncnn32)cc1 (centres undefined)	none (no result: Fibroblast inh)
CCOC(=O)c1nc(S(C)(=O)=O)ncc1Cl	H69AR growth 86K 1.6
COC(=O)c1[nH]c(C)c(/C(O)=C2\C(=O)C(=O)N(CCN(C)C)C2c2cccs2)c1C (centres undefined)	none (no result: H69AR growth 86K, HUVEC prolif 384, Fibroblast inh)
CC(=O)OCCCN1c2ccccc2Nc2nnc(-c3ccccc3)cc21	H69AR growth 86K 39
O=C(CSc1nc2c(c(=O)n1-c1ccc(Cl)cc1)SCC2)Nc1nccs1	H69AR growth 86K 20
Cc1ccc(O)c(C(=O)CC(=O)c2cccc(F)c2)c1	H69AR growth 86K 13, HUVEC prolif 384 15
CCc1c(C)c(C#N)c2nc3ccccc3n2c1NCCN(C)C	none
CCn1cc([N+](=O)[O-])c(C(=O)Nc2nc(-c3ccc(C)c(C)c3)c(C)s2)n1	none (no result: H69AR growth 86K, HUVEC prolif 384, Fibroblast inh)
C=CCc1cccc(/C=N/NC(=O)CNc2ccccc2)c1O	PTEN del growth 3.0, bCat KO growth 3.7 (no result: H69AR growth 86K, HUVEC prolif 384, Fibroblast inh)
CCOC(=O)Cc1c(C)nc2c(-c3ccc(Cl)cc3)c(C)[nH]n2c1=O	H69AR growth 86K 39
COc1cc(/C=C(/C(=O)c2cccs2)c2nc3ccccc3[nH]2)cc(OC)c1O	H69AR growth 86K 2.6, PTEN del growth 2.5, Fibroblast inh 19, bCat KO growth 5.2
O=C(c1ccco1)N1CCN(c2ncnc3c2[nH]c2ccccc23)CC1	none
CCC(C)(C)C1CCc2c(sc(NC(=O)c3ccoc3C)c2C(N)=O)C1 (centres undefined)	H69AR growth 86K 14
CCOC(=O)N1CCC(NC(=O)c2ccc3c(c2)N(Cc2ccc(C)cc2)CCS3)CC1	H69AR growth 86K 38
O=C(CO/N=C/c1ccccc1O)N1CCc2ccccc21	none (no result: H69AR growth 86K, HUVEC prolif 384, Fibroblast inh)
Cc1ccsc1C(=O)N1CC(=O)Nc2ccccc21	H69AR growth 86K 30.4
CCN1CCN(C(=O)Nc2ccccc2OC)CC1	none
COc1ccc(OCC(O)Cn2cnc(-c3ccc(Br)cc3)c2)cc1 (centres undefined)	H69AR growth 86K 39
COC(=O)c1sc(N)c(C(=O)OC)c1COC(=O)c1c(C)noc1C	H69AR growth 86K 19
COc1cccc(Nc2nc(NCCO)c3ccccc3n2)c1	none (no result: H69AR growth 86K, HUVEC prolif 384, Fibroblast inh)
CCCSc1nc(NCc2ccco2)c2c3c(sc2n1)COC(C)(C)C3	H69AR growth 86K 34
Cc1ccccc1Cn1ccc(=NCc2ccccc2)cc1	none (no result: H69AR growth 86K, HUVEC prolif 384, Fibroblast inh)
